# Assay results: ChEMBL document CHEMBL4680175, “Sulfonamide-based ring-fused analogues for CAN508 as novel carbonic anhydrase inhibitors endowed with antitumor activity: Design, synthesis, and in vitro biological evaluation” (Eur J Med Chem, 2020)
# The source made the active and inactive calls. The calls are words filed in the database; no cut-off is given here.
# What was measured:
# Carbonic anhydrase 1 = Carbonic anhydrase 1 (Homo sapiens, UniProt P00915); experiment: Inhibition of recombinant human carbonic anhydrase 1 preincubated with enzyme for 15 mins by phenol red dye based stopped flow CO2 hydrase assay
# Carbonic anhydrase 2 = Carbonic anhydrase 2 (Homo sapiens, UniProt P00918); experiment: Inhibition of recombinant human carbonic anhydrase 2 preincubated with enzyme for 15 mins by phenol red dye based stopped flow CO2 hydrase assay
# Carbonic anhydrase 9 = Carbonic anhydrase 9 (Homo sapiens, UniProt Q16790); experiment: Inhibition of recombinant human carbonic anhydrase 9 preincubated with enzyme for 15 mins by phenol red dye based stopped flow CO2 hydrase assay
# Carbonic anhydrase 12 = Carbonic anhydrase 12 (Homo sapiens, UniProt O43570); experiment: Inhibition of recombinant human carbonic anhydrase 12 preincubated with enzyme for 15 mins by phenol red dye based stopped flow CO2 hydrase assay
# [1] = target: Cyclin-dependent kinase 2/cyclin E1 (Homo sapiens, UniProt P24941); experiment: Inhibition of CDK2/cyclin E (unknown origin) expressed in baculovirus infected Sf21 insect cells using histone H1 as substrate in presence of [gamma33P]ATP
# CDK9/cyclin T1 = CDK9/cyclin T1 (Homo sapiens, UniProt P50750); experiment: Inhibition of human full-length N-terminal GST/His6-tagged CDK9 (1 to 372 residues)/His6-tagged Cyclin-T1 (1 to 726 residues) expressed in sf9 cells using (YSPTSPS)2KK peptide as substrate in presence of [gamma33P]ATP
# CCRF-CEM = experiment: Antitumor activity against human CCRF-CEM cells assessed as cell growth inhibition at 10 uM incubated for 48 hrs by sulforhodamine B assay; assay type: functional; details: read-out: GI
# How it was run: (§1)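 NCI Drug Evaluation Branch protocol: primary single-dose screen at 10 μM across a 57-line human cancer panel. Drug exposure is 48 h. Cell growth and viability are read by sulforhodamine B assay. Data are given as a mean graph of percent growth of treated cells and reported as percentage growth inhibition (GI%).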
# RPMI-8226 = experiment: Antitumor activity against human RPMI8226 cells assessed as cell growth inhibition at 10 uM incubated for 48 hrs by sulforhodamine B assay; assay type: functional; details: read-out: GI; how it was run: as §1
# SR = experiment: Antitumor activity against human SR cells assessed as cell growth inhibition at 10 uM incubated for 48 hrs by sulforhodamine B assay; assay type: functional; details: read-out: GI
# How it was run: (§2)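 NCI one-dose screen: 57-cell-line panel exposed at 10 μM for 48 h, Drug Evaluation Branch protocol. Growth and viability read by sulforhodamine B; data given as percent growth inhibition from the mean-graph of percent growth of treated cells.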
# HOP-92 = experiment: Antitumor activity against human HOP92 cells assessed as cell growth inhibition at 10 uM incubated for 48 hrs by sulforhodamine B assay; assay type: functional; details: read-out: GI; how it was run: as §1
# NCI-H322M = experiment: Antitumor activity against human NCI-H322M cells assessed as cell growth inhibition at 10 uM incubated for 48 hrs by sulforhodamine B assay; assay type: functional; details: read-out: GI; how it was run: as §1
# NCI-H460 = experiment: Antitumor activity against human NCI-H460 cells assessed as cell growth inhibition at 10 uM incubated for 48 hrs by sulforhodamine B assay; assay type: functional; details: read-out: GI; how it was run: as §1
# NCI-H522 = experiment: Antitumor activity against human NCI-H522 cells assessed as cell growth inhibition at 10 uM incubated for 48 hrs by sulforhodamine B assay; assay type: functional; details: read-out: GI; how it was run: as §1
# HCT-116 = experiment: Antitumor activity against human HCT116 cells assessed as cell growth inhibition at 10 uM incubated for 48 hrs by sulforhodamine B assay; assay type: functional; details: read-out: GI; how it was run: as §1
# HCT-15 = experiment: Antitumor activity against human HCT15 cells assessed as cell growth inhibition at 10 uM incubated for 48 hrs by sulforhodamine B assay; assay type: functional; details: read-out: GI; how it was run: as §1
# KM12 = experiment: Antitumor activity against human KM12 cells assessed as cell growth inhibition at 10 uM incubated for 48 hrs by sulforhodamine B assay; assay type: functional; details: read-out: GI; how it was run: as §1
# SW-620 = experiment: Antitumor activity against human SW620 cells assessed as cell growth inhibition at 10 uM incubated for 48 hrs by sulforhodamine B assay; assay type: functional; details: read-out: GI; how it was run: as §2
# SF-268 = experiment: Antitumor activity against human SF268 cells assessed as cell growth inhibition at 10 uM incubated for 48 hrs by sulforhodamine B assay; assay type: functional; details: read-out: GI; how it was run: as §1
# SF-539 = experiment: Antitumor activity against human SF539 cells assessed as cell growth inhibition at 10 uM incubated for 48 hrs by sulforhodamine B assay; assay type: functional; details: read-out: GI; how it was run: as §1
# SNB-75 = experiment: Antitumor activity against human SNB-75 cells assessed as cell growth inhibition at 10 uM incubated for 48 hrs by sulforhodamine B assay; assay type: functional; details: read-out: GI; how it was run: as §2
# U-251 = experiment: Antitumor activity against human U251 cells assessed as cell growth inhibition at 10 uM incubated for 48 hrs by sulforhodamine B assay; assay type: functional; details: read-out: GI; how it was run: as §2
# LOX IMVI = experiment: Antitumor activity against human LOX IMVI cells assessed as cell growth inhibition at 10 uM incubated for 48 hrs by sulforhodamine B assay; assay type: functional; details: read-out: GI; how it was run: as §1
# Malme-3M = experiment: Antitumor activity against human MALME-3M cells assessed as cell growth inhibition at 10 uM incubated for 48 hrs by sulforhodamine B assay; assay type: functional; details: read-out: GI; how it was run: as §1
# M14 = experiment: Antitumor activity against human M14 cells assessed as cell growth inhibition at 10 uM incubated for 48 hrs by sulforhodamine B assay; assay type: functional; details: read-out: GI; how it was run: as §1
# CAKI-1 = experiment: Antitumor activity against human CAKI-1 cells assessed as cell growth inhibition at 10 uM incubated for 48 hrs by sulforhodamine B assay; assay type: functional; details: read-out: GI; how it was run: as §1
# MDA-MB-435 = experiment: Antitumor activity against human MDA-MB-435 cells assessed as cell growth inhibition at 10 uM incubated for 48 hrs by sulforhodamine B assay; assay type: functional; details: read-out: GI; how it was run: as §1
# SK-MEL-2 = experiment: Antitumor activity against human SK-MEL-2 cells assessed as cell growth inhibition at 10 uM incubated for 48 hrs by sulforhodamine B assay; assay type: functional; details: read-out: GI; how it was run: as §1
# SK-MEL-5 = experiment: Antitumor activity against human SK-MEL-5 cells assessed as cell growth inhibition at 10 uM incubated for 48 hrs by sulforhodamine B assay; assay type: functional; details: read-out: GI; how it was run: as §1
# UACC-62 = experiment: Antitumor activity against human UACC-62 cells assessed as cell growth inhibition at 10 uM incubated for 48 hrs by sulforhodamine B assay; assay type: functional; details: read-out: GI; how it was run: as §2
# IGROV-1 = experiment: Antitumor activity against human IGROV1 cells assessed as cell growth inhibition at 10 uM incubated for 48 hrs by sulforhodamine B assay; assay type: functional; details: read-out: GI; how it was run: as §1
# OVCAR-3 = experiment: Antitumor activity against human OVCAR-3 cells assessed as cell growth inhibition at 10 uM incubated for 48 hrs by sulforhodamine B assay; assay type: functional; details: read-out: GI; how it was run: as §1
# OVCAR-8 = experiment: Antitumor activity against human OVCAR-8 cells assessed as cell growth inhibition at 10 uM incubated for 48 hrs by sulforhodamine B assay; assay type: functional; details: read-out: GI; how it was run: as §1
# SK-OV-3 = experiment: Antitumor activity against human SK-OV-3 cells assessed as cell growth inhibition at 10 uM incubated for 48 hrs by sulforhodamine B assay; assay type: functional; details: read-out: GI; how it was run: as §1
# DU-145 = experiment: Antitumor activity against human DU-145 cells assessed as cell growth inhibition at 10 uM incubated for 48 hrs by sulforhodamine B assay; assay type: functional; details: read-out: GI; how it was run: as §1
# 786-0 = experiment: Antitumor activity against human 786-0 cells assessed as cell growth inhibition at 10 uM incubated for 48 hrs by sulforhodamine B assay; assay type: functional; details: read-out: GI; how it was run: as §1
# A498 = experiment: Antitumor activity against human A498 cells assessed as cell growth inhibition at 10 uM incubated for 48 hrs by sulforhodamine B assay; assay type: functional; details: read-out: GI; how it was run: as §1
# ACHN = experiment: Antitumor activity against human ACHN cells assessed as cell growth inhibition at 10 uM incubated for 48 hrs by sulforhodamine B assay; assay type: functional; details: read-out: GI; how it was run: as §1
# UO-31 = experiment: Antitumor activity against human UO-31 cells assessed as cell growth inhibition at 10 uM incubated for 48 hrs by sulforhodamine B assay; assay type: functional; details: read-out: GI; how it was run: as §2
# RXF 393 = experiment: Antitumor activity against human RXF 393 cells assessed as cell growth inhibition at 10 uM incubated for 48 hrs by sulforhodamine B assay; assay type: functional; details: read-out: GI; how it was run: as §1
# SN12C = experiment: Antitumor activity against human SN12C cells assessed as cell growth inhibition at 10 uM incubated for 48 hrs by sulforhodamine B assay; assay type: functional; details: read-out: GI; how it was run: as §1
# MDA-MB-231 = experiment: Antitumor activity against human MDA-MB-231/ATCC cells assessed as cell growth inhibition at 10 uM incubated for 48 hrs by sulforhodamine B assay; assay type: functional; details: read-out: GI; how it was run: as §1
# Hs-578T = experiment: Antitumor activity against human HS 578T cells assessed as cell growth inhibition at 10 uM incubated for 48 hrs by sulforhodamine B assay; assay type: functional; details: read-out: GI; how it was run: as §1
# BT-549 = experiment: Antitumor activity against human BT-549 cells assessed as cell growth inhibition at 10 uM incubated for 48 hrs by sulforhodamine B assay; assay type: functional; details: read-out: GI; how it was run: as §1
# T47D = experiment: Antitumor activity against human T-47D cells assessed as cell growth inhibition at 10 uM incubated for 48 hrs by sulforhodamine B assay; assay type: functional; details: read-out: GI; how it was run: as §2
# NCI/ADR-RES = experiment: Antitumor activity against human NCI/ADR-RES cells assessed as cell growth inhibition at 10 uM incubated for 48 hrs by sulforhodamine B assay; assay type: functional, cell-based; how it was run: as §1
# Chain of Carbonic anhydrase 12 (O43570 whole entry): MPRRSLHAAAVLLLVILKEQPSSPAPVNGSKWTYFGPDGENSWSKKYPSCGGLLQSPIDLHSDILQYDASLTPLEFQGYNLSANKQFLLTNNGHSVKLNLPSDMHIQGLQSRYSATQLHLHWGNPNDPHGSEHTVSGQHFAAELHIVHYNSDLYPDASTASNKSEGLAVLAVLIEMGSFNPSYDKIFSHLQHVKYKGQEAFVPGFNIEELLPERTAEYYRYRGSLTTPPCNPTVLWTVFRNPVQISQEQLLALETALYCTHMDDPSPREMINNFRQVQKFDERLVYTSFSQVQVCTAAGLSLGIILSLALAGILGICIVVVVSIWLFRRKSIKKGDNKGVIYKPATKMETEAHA
# Chain of CDK9/cyclin T1 (O60563 whole entry, the tested form may be a part): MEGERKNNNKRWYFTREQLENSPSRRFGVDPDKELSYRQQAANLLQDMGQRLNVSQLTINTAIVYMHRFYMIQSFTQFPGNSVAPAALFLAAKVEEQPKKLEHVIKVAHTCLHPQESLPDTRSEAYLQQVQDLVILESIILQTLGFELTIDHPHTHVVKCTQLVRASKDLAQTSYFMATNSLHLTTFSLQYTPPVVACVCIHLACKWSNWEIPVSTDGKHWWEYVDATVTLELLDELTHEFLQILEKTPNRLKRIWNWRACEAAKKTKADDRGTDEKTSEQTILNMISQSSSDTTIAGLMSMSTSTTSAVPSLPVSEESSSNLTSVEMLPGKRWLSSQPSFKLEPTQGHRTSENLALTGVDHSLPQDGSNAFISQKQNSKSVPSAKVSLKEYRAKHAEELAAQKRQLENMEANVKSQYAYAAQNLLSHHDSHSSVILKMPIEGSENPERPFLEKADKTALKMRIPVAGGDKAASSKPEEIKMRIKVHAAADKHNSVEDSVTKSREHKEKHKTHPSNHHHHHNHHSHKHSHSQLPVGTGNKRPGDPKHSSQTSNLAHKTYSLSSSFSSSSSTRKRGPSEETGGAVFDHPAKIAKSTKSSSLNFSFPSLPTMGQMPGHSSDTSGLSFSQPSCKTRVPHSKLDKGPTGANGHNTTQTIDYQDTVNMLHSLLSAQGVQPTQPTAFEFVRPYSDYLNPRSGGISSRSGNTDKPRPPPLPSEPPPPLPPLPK
# Chain of CDK9/cyclin T1 (P50750 whole entry, the tested form may be a part): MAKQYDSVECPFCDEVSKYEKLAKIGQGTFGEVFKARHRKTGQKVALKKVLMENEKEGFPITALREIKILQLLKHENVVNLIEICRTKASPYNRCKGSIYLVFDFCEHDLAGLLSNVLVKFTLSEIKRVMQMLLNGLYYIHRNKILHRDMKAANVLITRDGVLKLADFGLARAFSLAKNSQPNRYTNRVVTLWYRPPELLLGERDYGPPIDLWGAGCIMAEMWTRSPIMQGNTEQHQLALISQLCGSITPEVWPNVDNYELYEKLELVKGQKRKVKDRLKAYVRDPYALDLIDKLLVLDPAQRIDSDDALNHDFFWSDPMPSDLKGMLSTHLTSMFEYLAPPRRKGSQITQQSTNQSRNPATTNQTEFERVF
# Chain of Carbonic anhydrase 1 (P00915 whole entry): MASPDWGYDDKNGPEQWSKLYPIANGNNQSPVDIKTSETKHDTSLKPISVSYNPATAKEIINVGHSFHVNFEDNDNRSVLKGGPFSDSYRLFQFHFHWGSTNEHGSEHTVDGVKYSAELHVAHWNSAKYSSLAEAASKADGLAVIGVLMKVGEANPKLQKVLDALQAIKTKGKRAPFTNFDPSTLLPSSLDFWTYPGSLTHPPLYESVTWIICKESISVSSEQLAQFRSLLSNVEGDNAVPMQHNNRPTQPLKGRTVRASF
smiles,measurement,setting,value
Nc1nn2cc(-c3ccc(F)cc3)[nH]c2c1/N=N/c1ccc(S(N)(=O)=O)cc1,Ki,Carbonic anhydrase 1,769 nM
same,Ki,Carbonic anhydrase 2,33.8 nM
same,Ki,Carbonic anhydrase 9,28.4 nM
same,Ki,Carbonic anhydrase 12,18.6 nM
same,IC50,[1],> 12500 nM
same,IC50,CDK9/cyclin T1,> 12500 nM
same,inhibition of growth at 10 µM,CCRF-CEM,33%
same,inhibition of growth at 10 µM,RPMI-8226,27%
same,inhibition of growth at 10 µM,SR,33%
same,inhibition of growth at 10 µM,HOP-92,25%
same,inhibition of growth at 10 µM,NCI-H322M,58%
same,inhibition of growth at 10 µM,NCI-H460,41%
same,inhibition of growth at 10 µM,NCI-H522,45%
same,inhibition of growth at 10 µM,HCT-116,37%
same,inhibition of growth at 10 µM,HCT-15,40%
same,inhibition of growth at 10 µM,KM12,27%
same,inhibition of growth at 10 µM,SW-620,23%
same,inhibition of growth at 10 µM,SF-268,23%
same,inhibition of growth at 10 µM,SF-539,27%
same,inhibition of growth at 10 µM,SNB-75,44%
same,inhibition of growth at 10 µM,U-251,24%
same,inhibition of growth at 10 µM,LOX IMVI,36%
same,inhibition of growth at 10 µM,Malme-3M,42%
same,inhibition of growth at 10 µM,M14,35%
same,inhibition of growth at 10 µM,CAKI-1,53%
same,inhibition of growth at 10 µM,MDA-MB-435,22%
same,inhibition of growth at 10 µM,SK-MEL-2,30%
same,inhibition of growth at 10 µM,SK-MEL-5,23%
same,inhibition of growth at 10 µM,UACC-62,29%
same,inhibition of growth at 10 µM,IGROV-1,38%
same,inhibition of growth at 10 µM,OVCAR-3,21%
same,inhibition of growth at 10 µM,OVCAR-8,21%
same,inhibition of growth at 10 µM,SK-OV-3,26%
same,inhibition of growth at 10 µM,DU-145,30%
same,inhibition of growth at 10 µM,786-0,32%
same,inhibition of growth at 10 µM,A498,60%
same,inhibition of growth at 10 µM,ACHN,48%
same,inhibition of growth at 10 µM,UO-31,42%
same,inhibition of growth at 10 µM,RXF 393,40%
same,inhibition of growth at 10 µM,SN12C,31%
same,inhibition of growth at 10 µM,MDA-MB-231,25%
same,inhibition of growth at 10 µM,Hs-578T,33%
same,inhibition of growth at 10 µM,BT-549,26%
same,inhibition of growth at 10 µM,T47D,22%
same,Activity,NCI/ADR-RES,inactive
Nc1nn2c(-c3ccc(F)cc3)ccnc2c1/N=N/c1ccc(S(N)(=O)=O)cc1,Ki,Carbonic anhydrase 1,681 nM
same,Ki,Carbonic anhydrase 2,14.5 nM
same,Ki,Carbonic anhydrase 9,6 nM
same,Ki,Carbonic anhydrase 12,31.4 nM
same,IC50,[1],> 12500 nM
same,IC50,CDK9/cyclin T1,> 12500 nM
Nc1n[nH]c(N)c1/N=N/c1ccc(S(N)(=O)=O)cc1,Ki,Carbonic anhydrase 1,271 nM
same,Ki,Carbonic anhydrase 2,38.1 nM
same,Ki,Carbonic anhydrase 9,22 nM
same,Ki,Carbonic anhydrase 12,10.1 nM
same,IC50,[1],41700 nM
same,IC50,CDK9/cyclin T1,> 12500 nM
